Laboratory results reported in ChEMBL document CHEMBL1154743, “A novel potent nicotinamide phosphoribosyltransferase inhibitor synthesized via click chemistry” (J Med Chem, 2010).
The source made the active and inactive calls. No cut-off for these calls is given here.

How the values were obtained:
ACHN = test: Growth inhibition of human ACHN cells by sulforhodamine B assay; type: functional
MDA-MB-468 = test: Growth inhibition of human MDA-MB-468 cells by sulforhodamine B assay; type: functional
NCI-H460 = test: Growth inhibition of human NCI-H460 cells by sulforhodamine B assay; type: functional
LOX IMVI = test: Growth inhibition of human LOXIMVI cells by sulforhodamine B assay; type: functional
UACC-257 = test: Growth inhibition of human UACC257 cells by sulforhodamine B assay; type: functional
MDA-MB-231 = test: Growth inhibition of human MDA-MB-231 cells by sulforhodamine B assay; type: functional
SW-620 = test: Growth inhibition of human SW620 cells by sulforhodamine B assay; type: functional
HCC 2998 = test: Growth inhibition of human HCC2998 cells by sulforhodamine B assay; type: functional
SH-SY5Y [1] = test: Cytotoxicity against human SH-SY5Y cells assessed as cell viability after 48 hrs by MTT assay relative to control; type: functional
Procedure, shortened: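 SH-SY5Y cells incubated with compound for 48 h and viability measured by MTT. Values are mean ± SEM of 8-12 determinations.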

SH-SY5Y [2] = test: Cytotoxicity against human SH-SY5Y cells assessed as reduction of total cellular NAD(P) level at 300 nM relative to control; type: functional; set-up: scale not given: the % may be the effect or the level left
Procedure, shortened: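 Total cellular NAD levels in SH-SY5Y cells screened at a single fixed concentration of 300 nM. Expressed relative to control, n = 10.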

HT-29 = test: Growth inhibition of human HT-29 cells by sulforhodamine B assay; type: functional
MCF7 = test: Growth inhibition of human MCF7 cells by sulforhodamine B assay; type: functional
NCI-H522 = test: Growth inhibition of human NCI-H522 cells by sulforhodamine B assay; type: functional
SH-SY5Y [3] = test: Cytotoxicity against human SH-SY5Y cells assessed as cell viability after 48 hrs by MTT assay relative to control in presence of NAD; type: functional
SH-SY5Y [4] = test: Induction of autophagy in human SH-SY5Y cells assessed as LC3/phosphotidylethanolamine coupling after 40 hrs by Western blot analysis; type: functional, cell-based
Procedure, shortened: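 Western blot of LC3-I and LC3-II, with tubulin as reference, in untreated and treated cells exposed to 10 nM compound. Six independent experiments were run, using two LC3 antibodies from different sources.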

OVCAR-4 = test: Growth inhibition of human OVCAR4 cells by sulforhodamine B assay; type: functional
SF-539 = test: Growth inhibition of human SF539 cells by sulforhodamine B assay; type: functional
Malme-3M = test: Growth inhibition of human MALME-3M cells by sulforhodamine B assay; type: functional
SK-MEL-5 = test: Growth inhibition of human SK-MEL-5 cells by sulforhodamine B assay; type: functional; conditions: read-out: LC50 (the source's name)
[5] = Growth inhibition of human […] cells by sulforhodamine B assay; type: functional
SF-268 = test: Growth inhibition of human SF268 cells by sulforhodamine B assay; type: functional
U-251 = test: Growth inhibition of human U251 cells by sulforhodamine B assay; type: functional
SK-MEL-2 = test: Growth inhibition of human SK-MEL-2 cells by sulforhodamine B assay; type: functional
UO-31 = test: Growth inhibition of human UO31 cells by sulforhodamine B assay; type: functional
DU-145 = test: Growth inhibition of human DU145 cells by sulforhodamine B assay; type: functional
[6] = read-out: LC50 (the source's name)

## O=C(CCCCCCCn1cc(-c2cccnc2)nn1)Nc1ccccc1-c1ccccc1
ACHN
  GI50: 18.7 µM
  TGI: > 100 µM
ACHN; [6]
  CC50: > 100 µM
MDA-MB-468
  GI50: 7.34 µM
  TGI: > 100 µM
MDA-MB-468; [6]
  CC50: > 100 µM
NCI-H460
  GI50: 724 nM
  TGI: > 100 µM
NCI-H460; [6]
  CC50: > 100 µM
LOX IMVI
  GI50: 10.1 µM
  TGI: > 100 µM
LOX IMVI; [6]
  CC50: > 100 µM
UACC-257
  GI50: 13.3 µM
  TGI: 30.3 µM
UACC-257; [6]
  CC50: 69.3 µM
MDA-MB-231
  GI50: 20.9 µM
  TGI: > 100 µM
MDA-MB-231; [6]
  CC50: > 100 µM
SW-620
  GI50: 61.5 nM
  TGI: > 100 µM
SW-620; [6]
  CC50: > 100 µM
HCC 2998
  GI50: 700 nM
  TGI: > 100 µM
HCC 2998; [6]
  CC50: > 100 µM
SH-SY5Y [1]
  Activity: 24%
SH-SY5Y [2]
  Activity: 9.9%
HT-29
  GI50: 460 nM
  TGI: > 100 µM
HT-29; [6]
  CC50: > 100 µM
MCF7
  GI50: 3.42 µM
  TGI: 50.1 µM
MCF7; [6]
  CC50: > 100 µM
NCI-H522
  GI50: 91.4 nM
  TGI: > 100 µM
NCI-H522; [6]
  CC50: > 100 µM
SH-SY5Y [3]
  Activity: 97%
SH-SY5Y [4]
  Activity: Active
OVCAR-4
  GI50: 31.6 µM
  TGI: > 100 µM
OVCAR-4; [6]
  CC50: > 100 µM
SF-539
  GI50: 61.8 nM
  TGI: > 100 µM
SF-539; [6]
  CC50: > 100 µM
Malme-3M
  GI50: 12.2 µM
  TGI: 62.8 µM
Malme-3M; [6]
  CC50: > 100 µM
SK-MEL-5
  CC50: 42.4 µM
[5]
  GI50: 913 nM
  TGI: 60.6 µM
[5]; [6]
  CC50: > 100 µM
SF-268
  GI50: 24.7 µM
  TGI: > 100 µM
SF-268; [6]
  CC50: > 100 µM
U-251
  GI50: 521 nM
  TGI: > 100 µM
U-251; [6]
  CC50: > 100 µM
SK-MEL-2
  GI50: 12.8 µM
  TGI: 46.2 µM
SK-MEL-2; [6]
  CC50: 57 µM
UO-31
  GI50: 16.9 µM
  TGI: 93 µM
UO-31; [6]
  CC50: > 100 µM
DU-145
  GI50: 702 nM
  TGI: > 100 µM
DU-145; [6]
  CC50: > 100 µM
